In article PMC5896753 (ACS chemical biology, 2017):

Columns and labels:
Neu7 astrocytes [1] = test: cell-surface CS-E expression, immunostaining with CS-E-specific antibody; type: cell-based
Procedure, shortened: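 Neu7 astrocytes were treated with test compound, with chlorate as comparator. Cells were co-stained with a CS-E-specific antibody and the nuclear stain DAPI, and average anti-CS-E fluorescence per condition was quantified from images. Mean ± S.E.M. of three experiments, 20-100 cells per experiment.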

Neu7 astrocytes [2] = test: disaccharide composition of secreted CSPGs; type: cell-based
Chst15 [3] = biological target: T1, Chst15 (Homo sapiens, UniProt Q7LFX5); test: [35S]-labeling assay; type: biochemical; conditions: 25 μM of inhibitor; normalized to the inhibition by compound 19; three independent measurements
T1 sequence (Q7LFX5 1-561): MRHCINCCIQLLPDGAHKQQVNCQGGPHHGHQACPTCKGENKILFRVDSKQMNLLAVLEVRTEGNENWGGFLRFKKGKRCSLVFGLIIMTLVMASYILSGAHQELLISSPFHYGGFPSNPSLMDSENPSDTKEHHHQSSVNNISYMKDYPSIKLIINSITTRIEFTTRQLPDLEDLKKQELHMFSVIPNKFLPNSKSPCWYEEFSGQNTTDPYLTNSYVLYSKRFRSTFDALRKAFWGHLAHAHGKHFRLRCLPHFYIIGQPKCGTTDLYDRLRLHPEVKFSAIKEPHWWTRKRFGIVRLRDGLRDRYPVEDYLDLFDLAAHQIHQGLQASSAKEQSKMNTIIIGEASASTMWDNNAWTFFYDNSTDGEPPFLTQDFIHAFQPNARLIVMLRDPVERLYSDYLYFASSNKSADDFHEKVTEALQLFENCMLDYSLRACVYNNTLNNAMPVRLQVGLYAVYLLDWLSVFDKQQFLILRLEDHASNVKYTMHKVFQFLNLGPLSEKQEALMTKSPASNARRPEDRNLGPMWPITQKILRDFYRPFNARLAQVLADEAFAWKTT

Chst15 [4] = biological target: T1, Chst15; test: enzyme-coupled fluorescence assay; type: biochemical
Sult1c1 = Sult1c1 counter-screen; type: biochemical; conditions: concentrations tested 3-100 μM
Chst15 [5] = biological target: T1, Chst15; test: sulfotransferase specificity panel; type: biochemical
[6] = biological target: T2, chondroitin 4-O-sulfotransferase Chst11 (Homo sapiens, UniProt Q9NPF2); test: sulfotransferase specificity panel; type: biochemical
T2 sequence (Q9NPF2 1-352): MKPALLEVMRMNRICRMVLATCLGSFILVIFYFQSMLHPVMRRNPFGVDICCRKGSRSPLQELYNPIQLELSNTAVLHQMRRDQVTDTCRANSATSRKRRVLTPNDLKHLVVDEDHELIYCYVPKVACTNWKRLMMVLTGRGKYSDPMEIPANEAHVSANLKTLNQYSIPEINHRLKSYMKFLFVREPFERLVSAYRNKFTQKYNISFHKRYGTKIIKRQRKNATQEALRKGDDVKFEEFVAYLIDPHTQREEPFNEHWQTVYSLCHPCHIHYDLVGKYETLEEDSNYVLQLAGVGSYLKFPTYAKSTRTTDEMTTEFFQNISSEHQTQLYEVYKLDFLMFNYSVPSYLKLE

[7] = biological target: T3, chondroitin 2-O-sulfotransferase Ust (Homo sapiens, UniProt Q9Y2C2); test: sulfotransferase specificity panel; type: biochemical
T3 sequence (Q9Y2C2 1-406): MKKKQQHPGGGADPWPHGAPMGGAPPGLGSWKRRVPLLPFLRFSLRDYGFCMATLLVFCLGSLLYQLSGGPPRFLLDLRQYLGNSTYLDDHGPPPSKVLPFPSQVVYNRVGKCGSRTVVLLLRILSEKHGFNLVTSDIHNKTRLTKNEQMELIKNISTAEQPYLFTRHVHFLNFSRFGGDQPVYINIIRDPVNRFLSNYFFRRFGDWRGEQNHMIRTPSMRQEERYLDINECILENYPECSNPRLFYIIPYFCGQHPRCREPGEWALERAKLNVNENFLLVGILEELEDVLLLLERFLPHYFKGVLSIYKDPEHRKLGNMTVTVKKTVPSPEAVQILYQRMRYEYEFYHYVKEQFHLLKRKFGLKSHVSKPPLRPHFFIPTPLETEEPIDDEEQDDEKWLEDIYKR

[8] = biological target: heparan 3-O-sulfotransferase Hs3st1 (Homo sapiens, UniProt O14792); test: sulfotransferase specificity panel; type: biochemical
heparan 3-O-sulfotransferase Hs3st1, sequence (O14792 21-307): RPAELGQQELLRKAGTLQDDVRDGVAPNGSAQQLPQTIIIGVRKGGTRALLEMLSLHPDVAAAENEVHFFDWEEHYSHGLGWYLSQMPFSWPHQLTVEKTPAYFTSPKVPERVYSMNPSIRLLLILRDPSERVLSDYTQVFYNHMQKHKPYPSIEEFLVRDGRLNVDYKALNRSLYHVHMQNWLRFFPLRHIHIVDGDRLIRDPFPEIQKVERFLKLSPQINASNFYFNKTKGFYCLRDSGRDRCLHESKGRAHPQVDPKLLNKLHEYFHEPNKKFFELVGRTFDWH

Sult1e1 = biological target: T4, Sult1e1 (Homo sapiens, UniProt P49888); test: sulfotransferase specificity panel; type: biochemical
T4 sequence (P49888 1-294): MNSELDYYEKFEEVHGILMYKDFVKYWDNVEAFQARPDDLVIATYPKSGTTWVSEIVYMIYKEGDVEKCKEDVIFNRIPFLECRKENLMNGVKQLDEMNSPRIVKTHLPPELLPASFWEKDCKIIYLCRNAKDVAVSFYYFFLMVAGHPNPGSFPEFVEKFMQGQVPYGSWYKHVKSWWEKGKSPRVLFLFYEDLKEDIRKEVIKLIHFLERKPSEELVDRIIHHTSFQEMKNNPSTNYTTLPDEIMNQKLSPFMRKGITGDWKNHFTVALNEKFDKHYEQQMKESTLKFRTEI

Sult2b1a = biological target: T5, Sult2b1a (Homo sapiens, UniProt O00204); test: sulfotransferase specificity panel; type: biochemical
T5 sequence (O00204 1-350 isoform O00204-2): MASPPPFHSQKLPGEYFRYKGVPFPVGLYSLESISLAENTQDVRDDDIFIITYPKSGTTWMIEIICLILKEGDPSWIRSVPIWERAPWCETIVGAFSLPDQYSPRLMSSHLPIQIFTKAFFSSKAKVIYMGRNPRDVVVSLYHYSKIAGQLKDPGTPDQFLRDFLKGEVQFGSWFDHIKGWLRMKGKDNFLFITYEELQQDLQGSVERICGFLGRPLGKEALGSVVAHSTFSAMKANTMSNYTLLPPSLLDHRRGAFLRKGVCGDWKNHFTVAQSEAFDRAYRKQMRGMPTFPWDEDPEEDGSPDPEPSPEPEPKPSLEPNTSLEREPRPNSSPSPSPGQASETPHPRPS

Sult2b1b = biological target: T6, Sult2b1b (Homo sapiens, UniProt O00204); test: sulfotransferase specificity panel; type: biochemical
T6 sequence (O00204 1-365): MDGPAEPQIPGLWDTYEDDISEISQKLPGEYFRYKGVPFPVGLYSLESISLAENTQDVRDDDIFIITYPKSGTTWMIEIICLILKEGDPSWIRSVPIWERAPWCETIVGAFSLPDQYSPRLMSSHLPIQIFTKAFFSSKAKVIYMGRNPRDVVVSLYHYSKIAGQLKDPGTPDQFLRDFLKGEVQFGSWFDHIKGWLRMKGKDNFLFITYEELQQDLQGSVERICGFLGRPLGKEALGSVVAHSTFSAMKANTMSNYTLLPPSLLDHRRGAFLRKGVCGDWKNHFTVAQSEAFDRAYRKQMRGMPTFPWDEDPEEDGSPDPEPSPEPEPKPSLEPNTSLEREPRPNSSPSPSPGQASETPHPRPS

Chst15 [9] = biological target: T1, Chst15; test: pre-incubation and ten-fold dilution experiments; type: biochemical
NIH3T3 fibroblasts = test: CS-E expression in fibroblasts; type: cell-based
DRG neurons = test: in vitro CSPG boundary assay; type: cell-based, rat; conditions: CSPGs from treated vs untreated Neu7 astrocytes
Procedure, shortened: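 Boundary assay: purified CSPGs from Neu7 astrocytes treated with or without test compound were mixed with Texas Red dye and spotted onto glass coverslips. DRG neurons were plated on the coverslips, and the percentage of neurites crossing the CSPG boundary was scored. Mean ± S.E.M. from five experiments, 20-40 cells each.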

[10] = liver microsome stability; type: in vitro ADME; conditions: human
[11] = liver microsome stability; type: in vitro ADME; conditions: mouse
[12] = liver microsome stability; type: in vitro ADME; conditions: rat
[13] = in vivo pharmacokinetics after intravenous injection; parameters: species or system rats; conditions: rat, 3 mg/kg
[14] = high concentrations of sodium chlorate, compared to untreated cells

[Na+].[O-][Cl+2]([O-])[O-] [sodium chlorate]
cell-surface CS-E expression (Neu7 astrocytes [1]; doses as high as 25 mM, compared to 34): did not reduce CS-E levels to as large an extent
decrease in CS-E of secreted CSPGs (Neu7 astrocytes [2]; [14]): 31.6 ± 10.9%
increase in uCS of secreted CSPGs (Neu7 astrocytes [2]; [14]): 39.7 ± 15.6%

COc1cc(/C=C(\C#N)C(=O)Nc2ccc(Cl)cc2Cl)cc(Br)c1O [Compound 34]
Relative Inhibition (Chst15 [3]): 1.35 ± 0.12
mode of inhibition (Chst15 [4]; CS-A substrate concentration varied): mixed mode of inhibition
Ki (Chst15 [4]; CS-A substrate concentration varied, pseudo first-order PAPS concentration): 1.43 µM
Ki (Chst15 [4]; PAPS concentration varied, fixed CS-A acceptor substrate (10 mM)): 0.77 µM
mode of inhibition (Chst15 [4]; PAPS concentration varied, fixed CS-A (10 mM)): competitive mode of inhibition
activity against Sult1c1 (Sult1c1): no activity
IC50 (Chst15 [5]): 2 to 2.5 µM
specificity for GAG sulfotransferases compared to cytosolic sulfotransferases (Chst15 [5]; GAG vs cytosolic sulfotransferases): 8- to 18 fold
IC50 [6]: 2 to 2.5 µM
IC50 [7]: 2 to 2.5 µM
IC50 [8]: 2 to 2.5 µM
IC50 (Sult1e1): 19 to 42 µM
IC50 (Sult2b1a): 19 to 42 µM
IC50 (Sult2b1b): 19 to 42 µM
effect of pre-incubation time on Chst15 inhibition (Chst15 [9]; inhibitor pre-incubated with Chst15 for various lengths of time): Longer pre-incubation times lead to greater inhibition of the enzyme
Chst15 activity in ten-fold dilution experiments (Chst15 [9]; up to 100 μM of 34): rapidly restored
cell-surface CS-E expression (Neu7 astrocytes [1]; 10 μM or 25 μM): significant, dose-dependent decrease
CS-E expression (NIH3T3 fibroblasts): significant loss of CS-E expression
inhibition at 25 µM (Neu7 astrocytes [2]; Astrocyte, read-out: reduction in the CS-E sulfation motif on secreted CSPGs): 67.8 ± 10.9%
neurite crossing of CSPG boundary (DRG neurons): crossed more freely
stability in liver microsomes based on intrinsic clearance [10]: good stability
stability in liver microsomes based on intrinsic clearance [11]: good stability
stability in liver microsomes based on intrinsic clearance [12]: good stability
clearance [13]: 1.26 L/h/kg
half-life [13]: 1.6 h
